According to ChEMBL document CHEMBL4706578, “New one-pot synthesis of anti-tuberculosis compounds inspired on isoniazid” (Eur J Med Chem, 2020):
≈ marks a conversion by molar mass, not a printed value.

Tests used:
[1] = test system: Mycobacterium tuberculosis; assay: Antitubercular activity against Mycobacterium tuberculosis H37Rv assessed as inhibition of microbial growth incubated by measuring turbidity for 5 days by serial microdilution based colorimetric assay; type: functional; settings: 120 h, dose 20 µM, time 5 day
In short: (§1)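 Strains grown in Middlebrook 7H9 with ADS (BSA, dextrose, NaCl) and 1% glycerol. Compounds from 40 mM DMSO stocks were two-fold serially diluted in plate broth. Inoculum was a 1/25 dilution of a mid-log culture at McFarland 1.0, about 10⁶ CFU/well. Plates sealed and held 5 days at 37 °C. MIC is the lowest concentration with no visible turbidity. Rifampicin was the control drug.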

[2] = test system: Mycobacterium tuberculosis; assay: Antimycobacterial activity against Mycobacterium tuberculosis InhA-OE strain assessed as inhibition of microbial growth at 20 uM incubated for 5 days by serial microdilution based colorimetric assay; type: functional; settings: 120 h, time 5 day
[3] = Selectivity index, ratio of CC50 for african green monkey Vero cells to MIC for Mycobacterium tuberculosis H37Rv; type: toxicity; settings: read-out: Selectivity Index
[4] = Cytotoxicity against African green monkey Vero E6 cells assessed as reduction in cell viability incubated for 48 hrs by neutral red assay; type: cell-based; settings: Chlorocebus aethiops
In short: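 Vero kidney […] were seeded at 25,000 cells/well and allowed 24 h before compound was added, then incubated 48 h. Viable cells were read by neutral red uptake. IC50 was taken from log plots of growth inhibition versus concentration. Doxorubicin was the positive control and DMSO the vehicle control.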

[5] = test system: Mycobacterium tuberculosis; assay: Antitubercular activity against Mycobacterium tuberculosis H37Rv; type: functional; in short: as §1
[6] = test system: Mycobacterium tuberculosis; assay: Antitubercular activity against Mycobacterium tuberculosis H37Rv under aerobic condition; type: functional
[7] = test system: Mycobacterium tuberculosis; assay: Antitubercular activity against Mycobacterium tuberculosis H37Rv under anerobic condition; type: functional

SMILES | MIC [1] | also measured
COC(=O)/C=C/N(/N=C/C=C(C)C)S(=O)(=O)c1ccc(C)cc1 | 5 µM | MIC [2]: 10 µM
COC(=O)/C=C\N(/N=C/c1ccc2ccccc2c1)S(=O)(=O)c1ccc(C)cc1 | 20 µM | 
COC(=O)/C=C\N(/N=C/c1ccco1)S(=O)(=O)c1ccc(C)cc1 | 20 µM | 
NNC(=O)c1ccncc1 [ISONIAZID] | 0.36 µM | MIC [2]: > 7.3 µM
COC(=O)/C=C/N(/N=C/c1ccco1)S(=O)(=O)c1ccc(C)cc1 | 5 µM | MIC [2]: 10 µM
COC(=O)/C=C\N(/N=C/c1ccccc1)S(=O)(=O)c1ccc(C)cc1 | 20 µM | 
COC(=O)/C=C\N(/N=C/C1=CCCCC1)S(=O)(=O)c1ccc(C)cc1 | > 20 µM | 
COC(=O)/C=C/N(/N=C/c1ccc(-c2ccccc2)cc1)S(=O)(=O)c1ccc(C)cc1 | > 20 µM | 
C/C=C/C=C/C=N/N(/C=C\C(=O)OC)S(=O)(=O)c1ccc(C)cc1 | 20 µM | 
COC(=O)/C=C\N(/N=C/c1ccc(OC)c(OC)c1)S(=O)(=O)c1ccc(C)cc1 | > 20 µM | 
COC(=O)/C=C/N(/N=C/C=C/c1ccc(OC)cc1)S(=O)(=O)c1ccc(C)cc1 | 10 µM | 
COC(=O)/C=C/N(/N=C/c1ccccc1C(F)(F)F)S(=O)(=O)c1ccc(C)cc1 | 20 µM | 
COC(=O)/C=C/N(/N=C/c1ccc[nH]1)S(=O)(=O)c1ccc(C)cc1 | > 20 µM | 
COC(=O)/C=C/N(/N=C/c1ccc(Br)cc1)S(=O)(=O)c1ccc(C)cc1 | > 20 µM | 
COC(=O)/C=C/N(/N=C/c1ccccc1)S(=O)(=O)c1ccc(C)cc1 | 1.25 µM | selectivity ratio [3]: 10.6; MIC [2]: 2.5 µM; IC50 [4]: > 13.3 µM
COC(=O)/C=C\N(/N=C/c1ccccc1OC)S(=O)(=O)c1ccc(C)cc1 | > 20 µM | 
COC(=O)/C=C/N(/N=C/c1ccc2ccccc2c1)S(=O)(=O)c1ccc(C)cc1 | 1.25 µM | selectivity ratio [3]: 9.28; MIC [2]: 2.5 µM; IC50 [4]: > 11.6 µM

SMILES | MIC [1] | also measured
C/C=C/C=C/C=N/N(/C=C/C(=O)OC)S(=O)(=O)c1ccc(C)cc1 | 5 µM | MIC [2]: 10 µM
O=C(N/N=C\c1ccco1)c1cc(C23CC4CC(CC(C4)C2)C3)c2ccccc2n1 |  | MIC [5]: 3.12 µg/mL (≈ 7.81 µM)
COC(=O)/C=C\N(/N=C/c1ccc[nH]1)S(=O)(=O)c1ccc(C)cc1 | > 20 µM | 
COC(=O)/C=C\N(/N=C/c1ccccc1C(F)(F)F)S(=O)(=O)c1ccc(C)cc1 | > 20 µM | 
COC(=O)/C=C\N(/N=C/C1=CC2CC(C1)C2(C)C)S(=O)(=O)c1ccc(C)cc1 (stereo not drawn) | > 20 µM | 
COC(=O)/C=C/N(/N=C/c1ccccc1OC)S(=O)(=O)c1ccc(C)cc1 | 1.25 µM | selectivity ratio [3]: 9.76; MIC [2]: 5 µM; IC50 [4]: > 12.2 µM
CO[C@H]1/C=C/O[C@@]2(C)Oc3c(C)c(O)c4c(O)c(c(/C=N/N5CCN(C)CC5)c(O)c4c3C2=O)NC(=O)/C(C)=C\C=C\[C@H](C)[C@H](O)[C@@H](C)[C@@H](O)[C@@H](C)[C@H](OC(C)=O)[C@@H]1C [RIFAMPIN] | 0.3 µM | 
COC(=O)/C=C\N(/N=C/c1ccc([N+](=O)[O-])cc1)S(=O)(=O)c1ccc(C)cc1 | > 20 µM | 
COC(=O)/C=C\N(/N=C/c1ccc(-c2ccccc2)cc1)S(=O)(=O)c1ccc(C)cc1 | > 20 µM | 
COC(=O)/C=C/N(/N=C/C1=CCCCC1)S(=O)(=O)c1ccc(C)cc1 | 10 µM | 
COC(=O)/C=C\N(/N=C/c1ccc(Br)cc1)S(=O)(=O)c1ccc(C)cc1 | > 20 µM | 
COC(=O)/C=C/N(/N=C/C1=CC2CC(C1)C2(C)C)S(=O)(=O)c1ccc(C)cc1 (stereo not drawn) | > 20 µM | 
COC(=O)/C=C\N(/N=C/C=C/c1ccc(OC)cc1)S(=O)(=O)c1ccc(C)cc1 | > 20 µM | 
COC(=O)/C=C/N(/N=C/c1ccc(OC)c(OC)c1)S(=O)(=O)c1ccc(C)cc1 | > 20 µM | 
COC(=O)/C=C/N(/N=C/c1ccc([N+](=O)[O-])cc1)S(=O)(=O)c1ccc(C)cc1 | > 20 µM | 
Cc1cc(C)nc(NNC(=O)c2ccccn2)n1 |  | IC90 [6]: 1.51 µg/mL (≈ 6.21 µM); MIC [5]: 6.08 µg/mL (≈ 25 µM); IC90 [7]: 2.02 µg/mL (≈ 8.3 µM)
